The Ki is the equilibrium dissociation constant of an inhibitor or competing ligand from its target.

Ki and Kb data for seven molecules are collected here from ChEMBL document CHEMBL1287755, “Design, synthesis and inhibition activity of novel cyclic peptides against protein tyrosine phosphatase A from Mycobacterium tuberculosis” (Bioorg Med Chem, 2010).

In experiment [1] the target is T1, Low molecular weight protein-tyrosine phosphatase A (Mycobacterium tuberculosis, UniProt P9WIA1).
T1 sequence (P9WIA1 whole entry): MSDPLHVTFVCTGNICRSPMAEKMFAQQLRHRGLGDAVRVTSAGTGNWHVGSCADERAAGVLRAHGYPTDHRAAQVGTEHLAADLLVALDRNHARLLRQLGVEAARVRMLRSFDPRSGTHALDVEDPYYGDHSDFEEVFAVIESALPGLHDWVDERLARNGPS
As to the kind of experiment: Inhibition of Mycobacterium tuberculosis recombinant protein tyrosine phosphatase A by Lineweaver-Burke plot analysis. In a few lines:
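Recombinant wild-type MPtpA (purified, purity by SDS-PAGE, concentration from A280) held at 1 µM. Phosphatase activity measured at 25 °C in 0.1 M Tris, 0.15 M NaCl, 1 mM EDTA, pH 7.5, with pNPP substrate. p-Nitrophenol release read at 405 nm. Inhibitors added from methanol, final methanol ≤3% v/v. Inhibitor typically 10–50 µM, substrate 100–300 µM. Triplicate assays. Mode of inhibition from double-reciprocal plots. Ki taken from a plot of Km/Vmax versus [I].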

Experiment [2] addresses T2, Low molecular weight protein-tyrosine phosphatase A (Mycobacterium tuberculosis) (UniProt P9WIA1).
T2 sequence (whole entry): T1 sequence (P9WIA1 whole entry)
As to the kind of experiment: Binding affinity to Mycobacterium tuberculosis recombinant protein tyrosine phosphatase A by circular dichroism spectral analysis. In a few lines: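 Far-UV CD of recombinant MPtpA at 25 °C in Tris buffer, 10 mm quartz cell. Spectra taken over 195–240 nm at 50 nm/min with 4 s response. Buffer blank containing the ligand subtracted. Protein:peptide ratio titrated from 2:1 up to 1:6. Changes followed at the α-helix minima, 208 and 222 nm, and a binding constant was derived from the titration.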
For orientation: Circular dichroism is the unequal absorption of left and right circularly polarised light.

The target in experiment [3] is T2, Low molecular weight protein-tyrosine phosphatase A (Mycobacterium tuberculosis). As to the kind of experiment: Binding affinity to Mycobacterium tuberculosis recombinant protein tyrosine phosphatase A by fluorescence quenching assay. Summed up: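 Intrinsic tryptophan fluorescence of MPtpA, held at 2 µM, recorded at 20 °C in a 10 mm quartz cuvette. Emission maximum at 340 nm followed during titration with the peptide, up to a 1:10 protein:peptide ratio. Data fitted to Stern–Volmer (F0/F = 1 + Ksv[Q]) and Scatchard plots to give quenching and binding constants.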

In the case of `O=C1CNC(=O)CNC(=O)[C@@H]([C@@H](Nc2ccccc2)c2ccccc2)CN1`, the Ki in experiment [1] was found to be 85.5 µM. Further, the Kb in experiment [2] stood at 4.7 ×10⁴ /M; in experiment [3] it was 4.87 ×10⁴ /M.
On to `O=C1CNC(=O)CNC(=O)[C@@H]([C@@H](Nc2ccccc2)c2ccco2)CN1`, for which the Ki in experiment [1] stood at 215 µM. For the same molecule, the Kb worked out at 2.95 ×10⁴ /M in experiment [2] and 2.99 ×10⁴ /M in experiment [3].
In the same order, the values of `C[C@@H]1NC(=O)[C@H](C)NC(=O)[C@H](C)NC(=O)[C@@H]([C@@H](Nc2ccccc2)c2ccccc2)CNC1=O` are 199 µM, 3.3 ×10⁴ /M and 3.27 ×10⁴ /M.
Turning to `O=C1CNC(=O)[C@H](Cc2ccc(O)cc2)NC(=O)[C@@H]([C@@H](Nc2ccccc2)c2ccccc2)CN1`, the Ki in experiment [1] was determined as 8 µM. The Kb in experiment [2] amounted to 1.2 ×10⁵ /M; in experiment [3], 1.5 ×10⁵ /M.
For `O=C1CNC(=O)[C@@H]([C@@H](Nc2ccccc2)c2ccccc2)CN1` the same measures were 140 µM, 3.6 ×10⁴ /M and 3.41 ×10⁴ /M.
For `C[C@@H]1NC(=O)[C@H](C)NC(=O)[C@@H]([C@@H](Nc2ccccc2)c2ccccc2)CNC1=O` the same measures were 220 µM, 1.1 ×10⁴ /M and 1 ×10⁴ /M.
In the same order, the values of `O=C1CC[C@H](C(=O)O)NC(=O)[C@@H]([C@@H](Nc2ccccc2)c2ccccc2)CN1` are 36.3 µM, 8.5 ×10⁴ /M and 8.89 ×10⁴ /M.
